Data taken from ChEMBL document CHEMBL5653631, “A Potent and Selective ULK1 Inhibitor Suppresses Autophagy and Sensitizes Cancer Cells to Nutrient Stress” (iScience, 2018).
Each block holds one compound with its values, some of them ahead of it.

How the values were obtained:
[1] = target: Aurora kinase B (Homo sapiens) (UniProt Q96GD4); test: Inhibition of human recombinant AurB at 500 nM in presence of ATP by radiometric assay relative to control
Summary of the method: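 Part of a radiometric in vitro activity panel of 327 recombinant human kinases. Each kinase was tested in duplicate at one inhibitor concentration. Activity remaining was expressed as a percentage of the vehicle control, and percent inhibition was taken as 100 minus that value.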

[2] = target: Cyclin-dependent kinase 4 (Homo sapiens) (UniProt P11802); test: Inhibition of human recombinant CDK4 at 500 nM in presence of ATP by radiometric assay relative to control
[3] = target: T1, Serine/threonine-protein kinase Sgk1 (Homo sapiens) (UniProt O00141); test: Inhibition of human recombinant SGK1 at 500 nM in presence of ATP by radiometric assay relative to control
T1 sequence (whole entry): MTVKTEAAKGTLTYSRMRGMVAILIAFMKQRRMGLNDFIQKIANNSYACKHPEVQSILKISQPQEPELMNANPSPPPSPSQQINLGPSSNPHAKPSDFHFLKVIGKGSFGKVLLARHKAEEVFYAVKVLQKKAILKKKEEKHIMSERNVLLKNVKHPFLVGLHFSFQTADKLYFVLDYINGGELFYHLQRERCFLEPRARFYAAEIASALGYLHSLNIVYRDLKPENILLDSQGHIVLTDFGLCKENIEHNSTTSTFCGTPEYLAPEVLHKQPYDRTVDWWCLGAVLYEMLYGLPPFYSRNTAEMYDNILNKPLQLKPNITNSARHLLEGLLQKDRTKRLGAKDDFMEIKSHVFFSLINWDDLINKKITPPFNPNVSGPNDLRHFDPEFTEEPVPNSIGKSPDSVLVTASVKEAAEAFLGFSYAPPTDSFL

[4] = target: Homeodomain-interacting protein kinase 2 (Homo sapiens) (UniProt Q9H2X6); test: Inhibition of human recombinant HIPK2 at 500 nM related to control ULK1
[5] = target: Calcium/calmodulin-dependent protein kinase type 1B (Homo sapiens) (UniProt Q6P2M8); test: Inhibition of human recombinant CaMK1b at 15 nM in presence of ATP by radiometric assay relative to control
[6] = target: T2, MAPK/MAK/MRK overlapping kinase (Homo sapiens) (UniProt Q9UQ07); test: Inhibition of human recombinant MOK at 15 nM in presence of ATP by radiometric assay relative to control
T2 sequence (whole entry): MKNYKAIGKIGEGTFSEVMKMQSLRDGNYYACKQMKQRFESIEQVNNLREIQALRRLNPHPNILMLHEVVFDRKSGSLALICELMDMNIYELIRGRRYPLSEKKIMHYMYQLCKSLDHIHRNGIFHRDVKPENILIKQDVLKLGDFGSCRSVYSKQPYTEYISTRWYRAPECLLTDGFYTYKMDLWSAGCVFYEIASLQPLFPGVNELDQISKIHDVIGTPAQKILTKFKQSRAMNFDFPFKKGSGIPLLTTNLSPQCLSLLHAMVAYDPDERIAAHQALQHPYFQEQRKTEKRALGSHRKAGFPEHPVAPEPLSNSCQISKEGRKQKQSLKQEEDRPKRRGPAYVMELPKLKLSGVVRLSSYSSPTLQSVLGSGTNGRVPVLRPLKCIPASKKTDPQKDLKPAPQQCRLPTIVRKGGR

[7] = target: Ephrin type-A receptor 5 (Homo sapiens) (UniProt P54756); test: Inhibition of human recombinant EphA5 at 15 nM related to control ULK1
[8] = target: Receptor tyrosine-protein kinase erbB-2 (Homo sapiens) (UniProt P04626); test: Inhibition of human recombinant ErbB2 at 15 nM related to control ULK1
[9] = target: Fibroblast growth factor receptor 3 (Homo sapiens) (UniProt P22607); test: Inhibition of human recombinant FGFR3 at 15 nM related to control ULK1
[10] = target: Insulin receptor-related protein (Homo sapiens) (UniProt P14616); test: Inhibition of human recombinant IRR at 40 nM in presence of ATP by radiometric assay relative to control
[11] = target: T3, Mitogen-activated protein kinase kinase kinase 2 (Homo sapiens) (UniProt Q9Y2U5); test: Inhibition of human recombinant MAP3K2 at 40 nM in presence of ATP by radiometric assay relative to control
T3 sequence (whole entry): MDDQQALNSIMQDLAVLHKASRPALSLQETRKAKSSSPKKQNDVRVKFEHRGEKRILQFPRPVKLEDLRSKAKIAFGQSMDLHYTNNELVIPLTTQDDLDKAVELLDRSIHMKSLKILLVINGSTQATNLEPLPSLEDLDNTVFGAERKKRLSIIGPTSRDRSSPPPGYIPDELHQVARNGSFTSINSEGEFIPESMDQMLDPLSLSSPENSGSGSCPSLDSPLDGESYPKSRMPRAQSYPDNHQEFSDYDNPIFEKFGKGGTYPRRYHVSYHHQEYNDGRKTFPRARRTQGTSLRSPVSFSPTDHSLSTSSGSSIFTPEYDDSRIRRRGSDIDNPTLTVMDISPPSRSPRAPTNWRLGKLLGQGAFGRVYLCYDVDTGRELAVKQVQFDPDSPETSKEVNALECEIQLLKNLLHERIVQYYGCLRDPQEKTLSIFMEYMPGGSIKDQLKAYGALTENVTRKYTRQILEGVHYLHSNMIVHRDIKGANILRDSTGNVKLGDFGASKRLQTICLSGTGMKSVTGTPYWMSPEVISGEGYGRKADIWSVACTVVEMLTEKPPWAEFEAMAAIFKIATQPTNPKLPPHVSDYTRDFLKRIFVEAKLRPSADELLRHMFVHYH

[12] = target: Vascular endothelial growth factor receptor 2 (Homo sapiens) (UniProt P35968); test: Inhibition of human recombinant KDR at 40 nM related to control ULK1
Vascular endothelial growth factor receptor 2 (Homo sapiens), sequence (P35968 whole entry): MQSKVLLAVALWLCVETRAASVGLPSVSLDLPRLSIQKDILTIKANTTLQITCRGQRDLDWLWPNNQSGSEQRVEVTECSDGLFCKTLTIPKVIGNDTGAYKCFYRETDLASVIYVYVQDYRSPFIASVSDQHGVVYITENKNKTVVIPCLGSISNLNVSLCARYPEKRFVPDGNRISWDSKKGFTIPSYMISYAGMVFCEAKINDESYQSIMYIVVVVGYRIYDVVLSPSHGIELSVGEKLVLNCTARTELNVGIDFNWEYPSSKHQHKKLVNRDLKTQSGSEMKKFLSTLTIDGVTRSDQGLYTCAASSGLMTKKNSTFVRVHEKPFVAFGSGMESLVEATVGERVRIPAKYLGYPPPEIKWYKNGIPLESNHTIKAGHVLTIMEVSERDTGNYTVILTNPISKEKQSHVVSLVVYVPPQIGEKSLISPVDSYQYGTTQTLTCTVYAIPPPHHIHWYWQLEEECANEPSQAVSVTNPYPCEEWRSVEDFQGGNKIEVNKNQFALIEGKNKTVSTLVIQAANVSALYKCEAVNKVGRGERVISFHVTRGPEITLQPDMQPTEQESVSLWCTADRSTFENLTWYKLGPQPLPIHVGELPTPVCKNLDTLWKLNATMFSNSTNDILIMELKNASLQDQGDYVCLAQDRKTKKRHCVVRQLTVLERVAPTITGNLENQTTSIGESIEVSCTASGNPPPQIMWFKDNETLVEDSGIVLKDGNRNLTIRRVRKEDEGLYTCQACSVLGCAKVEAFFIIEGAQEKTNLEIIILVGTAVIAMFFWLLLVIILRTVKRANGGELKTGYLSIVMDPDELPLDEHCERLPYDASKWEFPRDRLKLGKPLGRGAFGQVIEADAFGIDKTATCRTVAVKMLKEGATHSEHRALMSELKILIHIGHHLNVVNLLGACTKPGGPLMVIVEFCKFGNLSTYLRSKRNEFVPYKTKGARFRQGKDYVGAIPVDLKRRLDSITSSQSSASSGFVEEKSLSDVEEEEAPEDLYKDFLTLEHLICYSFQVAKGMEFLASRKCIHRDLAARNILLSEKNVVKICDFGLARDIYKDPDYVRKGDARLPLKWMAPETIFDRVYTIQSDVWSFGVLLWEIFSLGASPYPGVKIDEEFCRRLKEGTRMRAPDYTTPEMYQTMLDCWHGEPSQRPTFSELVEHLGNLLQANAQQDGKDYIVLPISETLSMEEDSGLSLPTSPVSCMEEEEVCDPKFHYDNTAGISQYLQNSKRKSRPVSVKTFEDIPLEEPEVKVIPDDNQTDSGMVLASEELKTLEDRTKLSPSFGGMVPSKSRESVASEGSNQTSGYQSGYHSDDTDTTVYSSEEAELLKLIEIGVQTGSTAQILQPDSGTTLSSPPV

Homeodomain-interacting protein kinase 2 (Homo sapiens), sequence (Q9H2X6 whole entry, looked up): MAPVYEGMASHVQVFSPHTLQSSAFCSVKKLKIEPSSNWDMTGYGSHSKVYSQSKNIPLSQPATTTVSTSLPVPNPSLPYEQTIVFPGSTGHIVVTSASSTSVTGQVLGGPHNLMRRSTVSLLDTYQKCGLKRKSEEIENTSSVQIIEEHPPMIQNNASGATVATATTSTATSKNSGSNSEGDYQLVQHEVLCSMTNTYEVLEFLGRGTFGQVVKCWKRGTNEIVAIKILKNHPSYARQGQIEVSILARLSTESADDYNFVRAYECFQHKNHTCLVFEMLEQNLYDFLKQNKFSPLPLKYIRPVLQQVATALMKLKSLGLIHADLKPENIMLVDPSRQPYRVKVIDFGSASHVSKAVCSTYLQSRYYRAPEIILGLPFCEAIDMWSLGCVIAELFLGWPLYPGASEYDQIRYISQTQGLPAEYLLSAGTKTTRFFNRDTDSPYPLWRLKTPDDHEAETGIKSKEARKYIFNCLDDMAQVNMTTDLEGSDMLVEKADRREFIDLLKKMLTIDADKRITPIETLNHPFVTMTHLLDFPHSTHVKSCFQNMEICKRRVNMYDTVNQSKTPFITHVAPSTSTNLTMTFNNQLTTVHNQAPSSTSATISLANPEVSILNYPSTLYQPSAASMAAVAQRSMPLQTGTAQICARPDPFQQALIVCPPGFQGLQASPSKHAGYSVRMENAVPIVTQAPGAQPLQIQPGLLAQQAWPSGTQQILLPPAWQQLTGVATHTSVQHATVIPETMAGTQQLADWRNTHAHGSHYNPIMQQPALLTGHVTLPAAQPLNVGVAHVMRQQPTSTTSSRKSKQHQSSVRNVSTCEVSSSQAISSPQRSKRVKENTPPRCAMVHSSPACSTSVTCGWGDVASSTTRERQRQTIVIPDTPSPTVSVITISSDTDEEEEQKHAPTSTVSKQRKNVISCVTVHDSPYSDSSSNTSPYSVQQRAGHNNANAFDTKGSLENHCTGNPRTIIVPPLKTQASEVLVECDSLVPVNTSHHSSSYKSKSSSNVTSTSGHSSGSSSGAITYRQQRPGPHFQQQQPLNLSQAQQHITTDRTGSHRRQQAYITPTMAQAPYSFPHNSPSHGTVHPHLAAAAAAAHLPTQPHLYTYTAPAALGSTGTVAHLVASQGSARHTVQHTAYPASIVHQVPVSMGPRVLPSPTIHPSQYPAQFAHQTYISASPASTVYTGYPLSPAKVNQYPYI
Calcium/calmodulin-dependent protein kinase type 1B (Homo sapiens), sequence (Q6P2M8 whole entry): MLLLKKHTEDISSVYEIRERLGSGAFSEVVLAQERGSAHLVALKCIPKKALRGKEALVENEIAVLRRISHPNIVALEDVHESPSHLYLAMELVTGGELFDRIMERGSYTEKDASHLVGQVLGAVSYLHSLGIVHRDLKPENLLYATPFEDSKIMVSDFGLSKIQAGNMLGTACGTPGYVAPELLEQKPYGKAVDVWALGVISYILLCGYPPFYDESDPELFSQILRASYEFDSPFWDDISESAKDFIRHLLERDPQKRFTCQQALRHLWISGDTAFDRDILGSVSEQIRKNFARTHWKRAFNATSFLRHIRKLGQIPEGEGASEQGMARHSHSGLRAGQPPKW
Cyclin-dependent kinase 4 (Homo sapiens), sequence (P11802 whole entry): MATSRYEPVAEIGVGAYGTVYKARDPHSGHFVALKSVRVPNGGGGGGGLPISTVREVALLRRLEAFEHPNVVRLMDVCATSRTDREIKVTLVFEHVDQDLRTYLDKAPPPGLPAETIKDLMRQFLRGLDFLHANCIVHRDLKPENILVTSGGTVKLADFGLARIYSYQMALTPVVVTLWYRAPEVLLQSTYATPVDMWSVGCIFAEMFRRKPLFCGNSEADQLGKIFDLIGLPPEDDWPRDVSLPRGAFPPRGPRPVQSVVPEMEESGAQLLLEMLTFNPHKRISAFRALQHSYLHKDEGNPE
Fibroblast growth factor receptor 3 (Homo sapiens), sequence (P22607 23-806 limits assumed): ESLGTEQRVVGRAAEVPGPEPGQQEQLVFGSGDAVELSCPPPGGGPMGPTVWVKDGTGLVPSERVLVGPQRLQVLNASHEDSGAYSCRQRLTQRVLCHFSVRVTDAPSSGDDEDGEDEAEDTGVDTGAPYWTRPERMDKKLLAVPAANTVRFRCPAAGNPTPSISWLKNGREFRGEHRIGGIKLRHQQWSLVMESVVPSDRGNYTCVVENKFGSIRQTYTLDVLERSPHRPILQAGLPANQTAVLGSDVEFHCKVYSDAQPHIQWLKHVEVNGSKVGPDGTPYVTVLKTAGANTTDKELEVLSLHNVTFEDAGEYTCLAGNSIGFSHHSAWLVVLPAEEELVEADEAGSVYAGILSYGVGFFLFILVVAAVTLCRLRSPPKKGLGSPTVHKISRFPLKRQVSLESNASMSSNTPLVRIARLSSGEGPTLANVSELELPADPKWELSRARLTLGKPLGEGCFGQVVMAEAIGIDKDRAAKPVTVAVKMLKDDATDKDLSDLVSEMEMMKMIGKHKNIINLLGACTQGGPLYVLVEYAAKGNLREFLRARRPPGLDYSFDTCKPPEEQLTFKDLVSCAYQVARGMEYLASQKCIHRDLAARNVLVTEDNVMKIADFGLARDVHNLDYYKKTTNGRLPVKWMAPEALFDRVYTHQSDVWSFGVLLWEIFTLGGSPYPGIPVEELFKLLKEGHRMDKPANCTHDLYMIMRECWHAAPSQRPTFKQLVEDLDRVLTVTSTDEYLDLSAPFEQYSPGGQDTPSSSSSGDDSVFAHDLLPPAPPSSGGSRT
Aurora kinase B (Homo sapiens), sequence (Q96GD4 whole entry): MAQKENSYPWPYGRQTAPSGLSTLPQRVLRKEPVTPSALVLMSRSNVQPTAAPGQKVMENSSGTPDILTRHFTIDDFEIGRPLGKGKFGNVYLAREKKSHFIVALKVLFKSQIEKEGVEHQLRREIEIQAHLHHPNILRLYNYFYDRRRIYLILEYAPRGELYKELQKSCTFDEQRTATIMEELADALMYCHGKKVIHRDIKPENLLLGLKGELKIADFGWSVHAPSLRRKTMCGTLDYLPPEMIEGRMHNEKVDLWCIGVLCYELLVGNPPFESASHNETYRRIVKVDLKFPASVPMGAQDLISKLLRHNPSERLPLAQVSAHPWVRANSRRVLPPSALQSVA

inhibition [1]: 92% | inhibition [2]: 0% | inhibition [3]: 2% | fold change (FC) [4]: 0
Compound: CNC(=O)c1ccccc1Oc1nc(Nc2cc(OC)c(OC)c(OC)c2)ncc1Br

inhibition [5]: 0% | inhibition [6]: 5% | fold change (FC) [7]: 0 | fold change (FC) [8]: 0 | fold change (FC) [9]: 0
Compound: CC(C)[C@H](NC(=O)c1cc(-c2cnn3cc(-c4ccc(OCCN5CCCCC5)cc4)cnc23)cs1)C(F)(F)F

inhibition [10]: 2% | inhibition [11]: 0% | fold change (FC) [12]: 0.07
Compound: O=C(N[C@@H](C1CC1)C(F)(F)F)c1cc(-c2cnn3cc(-c4ccc(F)cc4)cnc23)cs1
